Source: PubChem BioAssay (several laboratories)
Rows were chosen to be rich in hits. Some 4.3% of all compounds tested hit in one or more screens of this group.
CR mimetic SO: caloric restriction mimetics inhibiting age-related superoxide in yeast; superoxide response (% of plate mean), % at 10 µM; 0.18% of 330,000 active; S. cerevisiae aged cells, superoxide DHE fluorescence; active compounds read low;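 active = superoxide response under a set limit, about three screen SD below normal, cut at about 65% in these data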;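 note: yeast aged for seven days with compound at 30 °C before DHE staining; 100% = average MFI of all compound-treated wells on the plate with controls excluded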
SMARCA2 activ: SMARCA2 function activation, primary screen | MG213 cells, MMTV-luciferase reporter, dexamethasone, overnight | activation, % at 9.1 µM | 1% of 370,000 active | AID 652017; in the data active = activation above about 7.8%;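 note: 0% = vehicle wells and 100% = reference activator wells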
SR-BI uptake up: SR-BI HDL lipid transfer activation; CHO ldlA[mSR-BI] cells, DiI-HDL uptake fluorescence, 3 h; 100 = double the neutral-control signal; activation, % at 12.5 µM; AID 504775; 0.096% of 320,000 active;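 active = mean replicate activation of at least 60% and every replicate at or above 60%; inconclusive = mean or all-replicate condition met, but not both; inactive = mean below 60% and not all replicates reaching 60%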;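 note: 0% = median plate neutral-control signal and 100% = twice that signal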
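Material: SR-BI-overexpressing, LDLR-lacking CHO cells; schedule: compound exposure 3 h, 37 °C; reagent: DiI-labelled HDL at 10 µg/mL final; technique: bottom-read fluorescence, 550/595 nm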
AHR activator: human AHR activation; AID 2796; 2.5% of 320,000 active; AHR-responsive luciferase reporter cells, luminescence; activation, % at 5 µM; in the data active = activation above about 47%;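 note: 0% = vehicle wells and 100% = reference agonist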
Hep lipid drop: hepatic lipid droplet formation modulation; AML12 mouse hepatocytes, oleate lipid droplets, BODIPY imaging; inhibition, % at 6.5 µM; 0.4% of 240,000 active; AID 1656;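 active = lipid droplet intensity inhibited by at least 50%, with more than 500 cells counted; inconclusive = wells with under 300 cells, treated as cytotoxic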
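Technique: fluorescence imaging, 20x objective, two fields per well / Assay system: AML12 hepatocytes (mouse) / Measure: % inhibition of lipid droplet signal / Doses: 6.5 µM single-point dosing / Incubation: overnight exposure / Reagent: 100 µM oleic acid challenge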
SR-BI DiI inh: blocks mouse SR-BI lipid uptake from DiI-HDL; Q61009; ldlA[mSR-BI] CHO cells, DiI-HDL uptake fluorescence, 3 h; inhibition, % at 12.5 µM; 0.96% of 320,000 active;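 active = mean replicate inhibition of at least 70% and a set share of replicates each scoring 70 or more; inconclusive = meets just one of the two criteria; inactive = fails both criteria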;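 note: 0% = median of neutral control wells and 100% = median of positive control wells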
Target sequence (Q61009 whole entry, looked up): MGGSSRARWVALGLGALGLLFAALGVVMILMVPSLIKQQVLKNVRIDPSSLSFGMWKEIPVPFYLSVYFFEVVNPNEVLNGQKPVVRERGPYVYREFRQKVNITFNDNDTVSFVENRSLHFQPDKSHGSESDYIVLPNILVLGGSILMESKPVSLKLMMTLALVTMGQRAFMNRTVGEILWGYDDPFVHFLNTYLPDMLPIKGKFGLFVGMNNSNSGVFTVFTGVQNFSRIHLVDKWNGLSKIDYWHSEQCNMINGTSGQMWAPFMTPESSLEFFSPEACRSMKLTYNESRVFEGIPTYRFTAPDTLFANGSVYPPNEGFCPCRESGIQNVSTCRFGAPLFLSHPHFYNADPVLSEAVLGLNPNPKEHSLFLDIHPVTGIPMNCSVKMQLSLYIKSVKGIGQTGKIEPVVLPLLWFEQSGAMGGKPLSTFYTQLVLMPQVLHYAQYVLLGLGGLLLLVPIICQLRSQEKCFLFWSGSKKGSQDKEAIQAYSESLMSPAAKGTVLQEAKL
An asterisk follows results filed as active; ? = inconclusive; . = no result shown.

SMILES	CR mimetic SO	SMARCA2 activ	SR-BI uptake up	AHR activator	Hep lipid drop	SR-BI DiI inh
COc1ccc(/C=C/C(=O)NC(=S)Nc2cc3oc4ccccc4c3cc2OC)cc1	111	0	14	18	14	-14
O=C(NC(=S)NCCC1=CCCCC1)c1ccccc1Br	82	-1	-50	50*	-2	50
COc1ccc(OC)c(NC(=O)c2cnn(-c3ccccc3)c2C)c1	88	0	-35	76*	10	35
COc1cc(/C=N/Nc2nc3ccccc3s2)ccc1OC(=O)c1ccccc1F	93	6	-30	78*	0	30
CC(=O)c1sc(-c2ccccc2)nc1C	96	0	27	-4	3	-27
Cn1cc(/C=N/NC(N)=S)c2ccccc21	86	3	-45	15	-26	45
COCCOc1ccc(C(F)(F)F)cc1NC(=O)c1ccccc1F	96	1	-24	61*	10	24
Nc1[nH]n(-c2ccccc2)c(=O)c1N=Nc1ccc2c(c1)OCO2	116	0	.	121*	-3	.
O=C(/C=C\c1ccc2c(c1)OCO2)Nc1c2c(nn1-c1ccc(Cl)cc1)CSC2	100	-4	-75	20	-19	75*
C=CCn1c(SCC(=O)N2CCN(c3ccccc3)CC2)nc2c([nH]c3ccccc32)c1=O	99	0	.	66*	22	65
COc1ccc(OC)c(Nc2nc(=O)c3cccnc3s2)c1	.	.	5	.	-3	-5
CCCC(C)C(=O)Nc1nc(C)c(-c2csc(Nc3cc(OC)ccc3OC)n2)s1 (configuration not stated)	100	-1	-93	74*	.	93*
COc1ccc(NC(=O)CC2C(=O)Nc3ccccc3N2CC(=O)N2CCCC2)cc1 (configuration not stated)	100	-1	-5	74*	.	5
O=c1c(-c2ccco2)[n+]([O-])c2ccccc2n1OCc1c(F)cccc1F	95	-2	-6	49*	-6	6
Cc1ccc(/C=N/NC(=O)c2c[nH]c3ccccc23)s1	95	6	10	50*	.	-10
CNc1nc(-c2ccc3c(c2)CCN3C(=O)c2ccccc2F)cs1	.	6	-70	.	0	70
COc1ccc(N2CCN(CCCNC(=O)CCc3cccc(Cl)c3)CC2)cc1	.	4	.	.	.	.
COC(=O)[C@@]12CCCCC=C1N(CCc1ccc(Cl)cc1)C(=O)[C@H]2CC(=O)NCCCCc1ccccc1	.	-3	.	.	.	.
COc1cccc(-c2nn(-c3ccccc3)cc2CN(C)C(C)c2ccon2)c1 (configuration not stated)	111	-2	-32	68*	10	32
Cc1cc(C)c(S(=O)(=O)N2CCN(CCN3C(=O)c4cccc5cccc(c45)C3=O)CC2)cc1[N+](=O)[O-]	.	.	.	.	-7	.
CN1CCN(c2ccccc2NC(=O)c2ccc(-c3cccc(Cl)c3)o2)CC1	91	2	-2	61*	0	2
COc1ccc(CNC(=O)CN(C(=O)c2csnn2)c2cccc3c2CCCC3)cc1	111	3	-76	1	0	76*
COc1ccc(-c2[nH]ncc2CN2CCCC(C(=O)c3cccc(OC)c3)C2)cc1 (configuration not stated)	103	-1	6	73*	17	-6
COC(=O)c1[nH]c2cc(OC)c(OC)cc2c1NC(=O)Oc1ccccc1	91	-3	14	0	10	-14
Cc1ccccc1/C=N/NC(=O)c1cccnc1	98	-1	3	40	.	-3
SMILES	CR mimetic SO	SMARCA2 activ	SR-BI uptake up	AHR activator	Hep lipid drop	SR-BI DiI inh
Cc1ccc(-c2nc3ccccc3c(=O)n2CCCn2ccnc2)cc1	92	-3	18	5	-9	-18
CCC(=O)Nc1nn(C)c2nc3c(C)cccc3cc12	89	-2	-8	1	-3	8
CCN(CC)c1ccc(NC(=O)CN2CCN(CC(=O)Nc3ccccc3OC)CC2)cc1	100	-2	-68	2	12	68
COc1cc(NC(=O)c2cc(C)no2)c(OC)cc1Cl	88	0	-32	17	2	32
Cc1nc2ncnn2c(C)c1CCC(=O)N1CCN(c2ccccn2)CC1	83	0	2	-1	12	-2
Cc1ccc(-c2nnc(SCC(C)C)n2C)cc1	109	0	.	14	.	1
N#Cc1c(Nc2ccccc2)sc(C(=O)c2ccc(F)cc2)c1N	95	0	-39	13	2	39
COC(=O)C1CN(CCc2ccccc2)CCS(=O)(=O)N1Cc1ccc(C)cc1 (configuration not stated)	.	-2	.	.	.	.
CC(=O)c1sc(NC(=O)CCS(=O)(=O)c2ccc(F)cc2)nc1C	.	2	.	.	.	.
CN1CCCCC(NC(=O)c2c(F)cccc2F)C1=O (configuration not stated)	.	2	.	.	.	.
CCN(CC)c1ccc(/C=C(/C#N)c2nc3ccccc3[nH]2)c(OC(C)C)c1	114	0	-94	27	.	94*
O=C(Nc1ccc(-c2csc(Nc3ccccc3)n2)cc1)c1cc([N+](=O)[O-])cc(C(F)(F)F)c1	115	1	-96	23	-4	96*
CCOC(=O)[C@@]12CN(C(=O)OC(C)(C)C)CC=C1N(Cc1ccc(OC)cc1)C(=O)[C@H]2CC(=O)NCCCOC	.	0	.	.	.	.
Cc1ccc(NC(=O)CCCNC(=O)c2ccc(Cl)cc2)nc1	102	2	4	-3	18	-4
COc1ccc(NC(=O)Nc2ccc(F)cc2F)c(C)c1	87	-1	-4	1	12	4
O=C(NCCCn1ccnc1)Nc1ccc2c(c1)OCO2	91	3	23	50*	-3	-23
COC(=O)[C@]12C[C@H](CC(=O)N3CCC(c4ccccc4)CC3)C(=O)N(Cc3cccc4ccccc34)C1=C[C@H](C(C)C)O[C@@H]2C1CC1	.	-3	.	.	.	.
CC(C)C[C@@H](CN1CCCC1CN1C(=S)NC[C@@H]1Cc1ccc(O)cc1)N1C[C@H](Cc2ccc(O)cc2)N(CCc2ccccc2)C1=S (some centres not stated)	.	-7	177*	.	.	-177
O=C(Nc1ccc([N+](=O)[O-])cc1)Nc1nc(-c2ccc(Cl)s2)cs1	117	-7	-84	-1	-2	84*
COc1ccccc1NC(=O)c1cccc2c(Br)cccc12	88	-1	-70	53*	-6	70
COc1cc(NC(=O)c2ccc(OC)c([N+](=O)[O-])c2)ccc1NC(=O)c1ccco1	121	-4	-42	50*	10	42
CCOC(=O)C1=NOC(C(C)=O)(C(=O)Nc2cc(C)cc(C)c2)C1 (configuration not stated)	.	-2	.	.	.	.
CCC(Sc1nncn1C)C(=O)Nc1nnc(-c2ccccc2Cl)s1 (configuration not stated)	116	0	-2	52*	-10	2
CCSc1nc(=S)cc(C)[nH]1	59*	-4	-8	11	13	8
Cc1cc(C)c(C#N)c(Nc2ccc(F)cc2)n1	104	1	-10	74*	-9	10
SMILES	CR mimetic SO	SMARCA2 activ	SR-BI uptake up	AHR activator	Hep lipid drop	SR-BI DiI inh
CCN(CC)c1ccc(/C=N/Nc2nc3ccccc3[nH]2)cc1	.	-8	-24	.	-89	24
O=C(Nc1ccc2c(c1)OCO2)[C@@H]1[C@@H]2C(=O)N(C3CCCCC3)C(=O)[C@@H]2C2c3ccccc3C=CN21 (some centres not stated)	95	0	.	53*	-1	.
Cc1c[nH]c2cccc(-c3c(Cl)cccc3Cl)c12	.	5	.	.	.	.
Cc1ccc(/C(=N/Nc2ncnc3ccccc23)C(=O)O)cc1	92	3	.	59*	-3	.
N#CCC[C@@H]1CC[C@]2(CCCN(S(=O)(=O)c3ccccc3)C2)O1	.	0	.	.	.	.
CC(Oc1ccccc1)C(=O)Nc1cccc(-c2nc3ccccc3[nH]2)c1 (configuration not stated)	91	1	-2	41	.	2
